Test results reported in publication PMC8161485 (ACS Central Science, 2021).
Changes are numbered by the printed parent chain.

Columns and labels:
[1] = test system: AML03 primary AML specimen; assay: Cell viability of primary AML specimen AML03; type: cell-based; settings: Homo sapiens, read-out: AML03 LC50
In short: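 Primary AML samples came from consenting donors. Live mononuclear cells were isolated on a Ficoll-Paque density gradient and cryopreserved, with 40–70% viability after thawing. Cells were kept at 37 °C, humidified, 5% CO2.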

P450BM3 variant V-F10 = target: T1, P450BM3 variant V-F10 (Priestia megaterium, UniProt P14779, A181T/A185V/A198V/A291V/E253G/F206C/F82V/F88A/H237Q/L354V/P143S/R256S/S227R/T176I/V79F); assay: Heme spin shift binding of MCL to P450 variant V-F10; set-up: species or system Bacillus megaterium
T1 sequence (P14779 1-1049 V79F/F82V/F88A/P143S/T176I/A181T/A185V/A198V/F206C/S227R/H237Q/E253G/R256S/A291V/L354V): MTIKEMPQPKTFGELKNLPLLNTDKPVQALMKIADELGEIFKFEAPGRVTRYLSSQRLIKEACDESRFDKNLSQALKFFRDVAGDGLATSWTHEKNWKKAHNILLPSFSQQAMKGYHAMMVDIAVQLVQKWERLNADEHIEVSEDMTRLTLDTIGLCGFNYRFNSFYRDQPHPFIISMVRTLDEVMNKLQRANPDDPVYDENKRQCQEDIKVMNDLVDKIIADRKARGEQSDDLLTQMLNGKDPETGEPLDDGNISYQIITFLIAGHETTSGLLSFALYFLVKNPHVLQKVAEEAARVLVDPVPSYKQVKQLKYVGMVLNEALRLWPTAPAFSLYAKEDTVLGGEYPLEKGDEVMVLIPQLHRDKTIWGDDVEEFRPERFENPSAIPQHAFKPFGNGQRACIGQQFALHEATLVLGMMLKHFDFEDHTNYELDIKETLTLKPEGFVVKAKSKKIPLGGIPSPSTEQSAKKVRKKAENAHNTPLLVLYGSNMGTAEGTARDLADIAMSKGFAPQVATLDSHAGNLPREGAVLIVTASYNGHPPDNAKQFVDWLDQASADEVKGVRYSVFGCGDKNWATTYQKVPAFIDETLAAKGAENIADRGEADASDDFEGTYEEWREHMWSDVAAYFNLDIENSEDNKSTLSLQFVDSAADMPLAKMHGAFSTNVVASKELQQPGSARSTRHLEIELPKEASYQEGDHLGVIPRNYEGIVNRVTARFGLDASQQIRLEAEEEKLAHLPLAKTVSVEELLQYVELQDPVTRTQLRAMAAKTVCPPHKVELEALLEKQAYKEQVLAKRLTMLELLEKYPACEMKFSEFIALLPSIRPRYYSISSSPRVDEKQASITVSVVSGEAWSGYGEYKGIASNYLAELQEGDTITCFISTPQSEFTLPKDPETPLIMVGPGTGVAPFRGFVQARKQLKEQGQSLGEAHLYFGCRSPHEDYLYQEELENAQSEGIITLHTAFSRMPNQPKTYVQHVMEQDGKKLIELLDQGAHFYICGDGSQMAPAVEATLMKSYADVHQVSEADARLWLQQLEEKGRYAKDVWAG
In short: (§1)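 Purified P450 (3 μM) in 50 mM potassium phosphate, pH 8.0, titrated with test compound (5–2000 μM) from a 50 mM ethanol stock. A difference spectrum (350–500 nm) was taken at each step. Absorbance change at 390/420 nm (high/low spin) was plotted against concentration, with KD from a nonlinear 1:1 binding fit. At least triplicate, room temperature.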

AML cells and LSCs = settings: MCL vs PTL; cited from earlier work
[2] = test system: primary AML specimens derived from patients with relapsed AML; assay: Activity against the four primary AML specimens; type: cell-based; settings: Homo sapiens, read-out: LC50 across the four primary AML specimens
P450BM3 variant V-H10 = target: T2, P450BM3 variant V-H10 (Priestia megaterium, UniProt P14779, A181T/A185V/A198V/A291V/E253G/F206C/F88A/H237Q/L354V/P143S/R256S/S227R/T176I/V79N); assay: Heme spin shift binding of MCL to P450 variant V-H10; set-up: species or system Bacillus megaterium
T2 sequence (P14779 1-1049 V79N/F88A/P143S/T176I/A181T/A185V/A198V/F206C/S227R/H237Q/E253G/R256S/A291V/L354V): T1 sequence (P14779 1-1049 V79F/F82V/F88A/P143S/T176I/A181T/A185V/A198V/F206C/S227R/H237Q/E253G/R256S/A291V/L354V) with F79N, V82F
In short: as §1

heme oxygenase 1 (HO-1) = assay: Induction of heme oxygenase 1 in primary AML specimens; type: cell-based, human; settings: compared to vehicle-only control
M9-ENL1 cells = assay: Cell viability of M9-ENL1 cells, Annexin V / 7-AAD flow cytometry; type: cell-based, human; settings: 20 μM, 24 h

In the case of `C=C1C(=O)O[C@H]2[C@H]1CCC(C)=C1CC[C@@](C)(O)[C@@H]12` [MCL, micheliolide], the CC50 [1] is given as 15.7 µM, the Kd (P450BM3 variant V-F10) is given as 88 ± 18 µM and the “LC50 in vitro relative to PTL (fold higher)” value (AML cells and LSCs) is given as roughly 3 fold. The CC50 [2] was 19 to 22 µM, the Kd (P450BM3 variant V-H10) was 590 ± 90 µM and the “induction of heme oxygenase 1 (HO-1)” value (heme oxygenase 1 (HO-1)) was “Dose-dependent induction”. For the same compound, the “reduction in cell viability” value (M9-ENL1 cells) was 50%.
